This is an account of results in ChEMBL document CHEMBL1126902, “Synthesis, chemical reactivity, and antitumor evaluation of congeners of carmethizole hydrochloride, an experimental "acylated vinylogous carbinolamine" tumor inhibitor” (J Med Chem, 1993).

Assay [1] has as its system P388. In words: Change in tumor cell population in ip implanted P388 Leukemia in mice after administration of compound at 45.5 mg/kg. It counts as functional, Mus musculus. To be noted: route intraperitoneal. The method, boiled down:
(§1)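 P388 leukemia: ascitic fluid with ca. 5.2×10^6 cells inoculated ip into Portage-CD₂F₁ female mice. Drug given ip on days 1-5, starting 24 h after inoculation, dosed by average body weight. Vehicle was saline plus Tween 80, as a solution or suspension. KE = net log change in viable tumor cells from start to end of treatment.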

The subject of assay [2] is P388. In words: Percent increase in life span of dying mice tested in vivo at 91 mg/kg against ip implanted P388 Leukemia in mice. Type of assay: functional. To be noted: Mus musculus, route intraperitoneal. The method, boiled down:
(§2)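 Portage-CD2F1 female mice were inoculated ip with ascitic fluid containing ca. 5.2×10^6 P388 leukemia cells. Drug was given ip daily on days 1-5, starting 24 h after inoculation, and dosed by average body weight. %ILS was calculated from the median day of death of dying mice versus controls.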

A short description of assay [3]: Percent increase in life span of dying mice tested in vivo at 45.5 mg/kg against ip implanted LOX amelanotic melanoma in mice (60-day survivors). To be noted: Mus musculus, 1440 h, route intraperitoneal. Type of assay: functional. The method, boiled down:
(§3)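 Female CD2F1 mice implanted ip with ascitic fluid carrying ca. 1.7×10^6 LOX amelanotic melanoma cells. Drug given ip on days 1, 5 and 9, starting 24 h after implant, dosed by exact body weight; solutions or suspensions made fresh daily. %ILS is from the median day of death of dying mice versus controls, excluding 60-day survivors.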

Assay [4] can be described thus: Percent increase in life span of dying mice tested in vivo at 22.75 mg/kg against ip implanted LOX amelanotic melanoma in mice (60-day survivors). Type of assay: functional. The conditions noted are these: Mus musculus, 1440 h, route intraperitoneal. The method, boiled down: as §3
Assay [5] has as its system P388. In words: Percent increase in life span of dying mice tested in vivo at 11.4 mg/kg against ip implanted P388 Leukemia in mice. It counts as functional. The conditions noted are these: Mus musculus, route intraperitoneal. In short, it runs like this: (§4)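 Portage-CD2F1 female mice inoculated ip with ascitic fluid carrying ca. 5.2×10^6 P388 leukemia cells. Drug given ip daily on days 1-5, starting 24 h after inoculation, dosed by average body weight. %ILS is from the median day of death of dying mice versus controls.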

A short description of assay [6]: Percent increase in life span of dying mice tested in vivo at 182 mg/kg against ip implanted LOX amelanotic melanoma in mice (60-day survivors). It counts as functional. To be noted: Mus musculus, 1440 h, route intraperitoneal. The method, boiled down:
as §3

Assay [7] in a line: Percent increase in life span of dying mice tested in vivo at 91 mg/kg against ip implanted LOX amelanotic melanoma in mice (60-day survivors). Type of assay: functional. The conditions noted are these: Mus musculus, 1440 h, route intraperitoneal. The method, boiled down:
(§5)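 Nude CD2F1 female mice were implanted ip with ascitic fluid containing ca. 1.7×10^6 LOX amelanotic melanoma cells. Drug was given ip on days 1, 5 and 9, starting 24 h after implantation, and dosed by exact body weight. Solutions or suspensions were made fresh daily in saline plus Tween 80. %ILS was calculated from the median day of death of dying mice versus controls, excluding 60-day survivors.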

For assay [8], the system named is P388. In words: Change in tumor cell population in ip implanted P388 Leukemia in mice after administration of compound at 22.8 mg/kg. It counts as functional, Mus musculus. The conditions noted are these: route intraperitoneal. The method, boiled down:
(§6)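 Female Portage-CD2F1 mice were inoculated ip with ascitic fluid holding ca. 5.2×10^6 P388 cells. Dosing was ip on days 1-5, starting 24 h after inoculation, by average body weight, as a solution or suspension in saline plus Tween 80. KE is the net log change in viable tumor cell population from start to end of the treatment period.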

A short description of assay [9]: Change in tumor cell population in ip implanted LOX amelanotic melanoma in mice after administration of compound at 182 mg/kg. Type of assay: functional, Mus musculus. The conditions noted are these: route intraperitoneal. In short, it runs like this:
(§7)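 Female CD2F1 mice were implanted ip with ascitic fluid holding ca. 1.7×10^6 LOX cells. Dosing was ip on days 1, 5 and 9, starting 24 h after implantation, by exact body weight, as a solution or suspension in saline plus Tween 80, freshly prepared daily. KE is the net log change in viable tumor cells from start to end of treatment. Bracketed KE assumes Poisson survival, with 60-day survivors tumor-free.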

Assay [10] in a line: Change in tumor cell population in ip implanted LOX amelanotic melanoma in mice after administration of compound at 91 mg/kg. It counts as functional, Mus musculus. The conditions noted are these: route intraperitoneal. The method, boiled down:
as §7

The test system of assay [11] is P388. Put plainly: Percent increase in life span of dying mice tested in vivo at 22.8 mg/kg against ip implanted P388 Leukemia in mice. Type of assay: functional. The conditions noted are these: Mus musculus, route intraperitoneal. In short, it runs like this:
as §4

Assay [12] relates to P388. In words: Change in tumor cell population in ip implanted P388 Leukemia in mice after administration of compound at 91 mg/kg. Type of assay: functional, Mus musculus. The conditions noted are these: route intraperitoneal. The method, boiled down: as §1
In assay [13] the test system is P388. Put plainly: Change in tumor cell population in ip implanted P388 Leukemia in mice after administration of compound at 11.4 mg/kg. It counts as functional, Mus musculus. To be noted: route intraperitoneal. In short, it runs like this:
as §6

The nature of assay [14]: Change in tumor cell population in ip implanted LOX amelanotic melanoma in mice after administration of compound at 45.5 mg/kg. Type of assay: functional, Mus musculus. To be noted: route intraperitoneal. In short, it runs like this: as §7
The test system of assay [15] is P388. In words: Percent increase in life span of dying mice tested in vivo at 45.5 mg/kg against ip implanted P388 Leukemia in mice. It counts as functional. The conditions noted are these: Mus musculus, route intraperitoneal. The method, boiled down: as §4
A short description of assay [16]: Change in tumor cell population in ip implanted LOX amelanotic melanoma in mice after administration of compound at 22.75 mg/kg. Type of assay: functional, Mus musculus. To be noted: route intraperitoneal. The method, boiled down:
as §7

The test system of assay [17] is P388. In words: Percent increase in life span of dying mice tested in vivo at 11.8 mg/kg against ip implanted P388 Leukemia in mice. It counts as functional. The conditions noted are these: Mus musculus, route intraperitoneal. The method, boiled down:
as §4

Assay [18] is described as follows: Change in tumor cell population in ip implanted LOX amelanotic melanoma in mice after administration of compound at 188 mg/kg. It counts as functional, Mus musculus. The conditions noted are these: route intraperitoneal. The method, boiled down: as §7
A short description of assay [19]: Change in tumor cell population in ip implanted LOX amelanotic melanoma in mice after administration of compound at 23.5 mg/kg. It counts as functional, Mus musculus. The conditions noted are these: route intraperitoneal. In short, it runs like this: as §7
For assay [20], the system named is P388. In words: Change in tumor cell population in ip implanted P388 Leukemia in mice after administration of compound at 23.5 mg/kg. It counts as functional, Mus musculus. The conditions noted are these: route intraperitoneal. In short, it runs like this: as §6
Assay [21] in a line: Change in tumor cell population in ip implanted LOX amelanotic melanoma in mice after administration of compound at 47 mg/kg. It counts as functional, Mus musculus. The conditions noted are these: route intraperitoneal. The method, boiled down: as §7
The nature of assay [22]: Percent increase in life span of dying mice tested in vivo at 188 mg/kg against ip implanted LOX amelanotic melanoma in mice (60-day survivors). Type of assay: functional. The conditions noted are these: Mus musculus, 1440 h, route intraperitoneal. In short, it runs like this:
as §3

Assay [23] deals with P388. Put plainly: Percent increase in life span of dying mice tested in vivo at 23.5 mg/kg against ip implanted P388 Leukemia in mice. It counts as functional. The conditions noted are these: Mus musculus, route intraperitoneal. In short, it runs like this:
as §4

Assay [24] concerns P388. In words: Percent increase in life span of dying mice tested in vivo at 47 mg/kg against ip implanted P388 Leukemia in mice. It counts as functional. To be noted: Mus musculus, route intraperitoneal. The method, boiled down: as §4
In assay [25] the test system is P388. Put plainly: Change in tumor cell population in ip implanted P388 Leukemia in mice after administration of compound at 11.8 mg/kg. It counts as functional, Mus musculus. The conditions noted are these: route intraperitoneal. The method, boiled down:
as §6

In assay [26] the test system is P388. Put plainly: Percent increase in life span of dying mice tested in vivo at 94 mg/kg against ip implanted P388 Leukemia in mice. Type of assay: functional. The conditions noted are these: Mus musculus, route intraperitoneal. In short, it runs like this: as §2
Assay [27] in a line: Percent increase in life span of dying mice tested in vivo at 94 mg/kg against ip implanted LOX amelanotic melanoma in mice (60-day survivors). Type of assay: functional. The conditions noted are these: Mus musculus, 1440 h, route intraperitoneal. The method, boiled down:
as §5

A short description of assay [28]: Percent increase in life span of dying mice tested in vivo at 47 mg/kg against ip implanted LOX amelanotic melanoma in mice (60-day survivors). Type of assay: functional. To be noted: Mus musculus, 1440 h, route intraperitoneal. The method, boiled down:
as §3

In assay [29] the test system is P388. Put plainly: Change in tumor cell population in ip implanted P388 Leukemia in mice after administration of compound at 94 mg/kg. It counts as functional, Mus musculus. To be noted: route intraperitoneal. In short, it runs like this: as §1
The nature of assay [30]: Percent increase in life span of dying mice tested in vivo at 23.5 mg/kg against ip implanted LOX amelanotic melanoma in mice (60-day survivors). It counts as functional. To be noted: Mus musculus, 1440 h, route intraperitoneal. The method, boiled down:
as §3

Assay [31] has as its system P388. Put plainly: Change in tumor cell population in ip implanted P388 Leukemia in mice after administration of compound at 47 mg/kg. Type of assay: functional, Mus musculus. The conditions noted are these: route intraperitoneal. The method, boiled down: as §1
Assay [32] can be described thus: Change in tumor cell population in ip implanted LOX amelanotic melanoma in mice after administration of compound at 94 mg/kg. Type of assay: functional, Mus musculus. The conditions noted are these: route intraperitoneal. The method, boiled down: as §7

Each structure is given as a SMILES string.

`CNC(=O)OCc1nc([S+](C)[O-])n(C)c1COC(=O)NC` (configuration not stated): the KE stood at 0.9 in the assay with P388 [1]; 1.4 with P388 [8]; 1.8 in assay [9]; 2 in assay [10]; 1.3 in the assay with P388 [12]; 1.4 in the assay with P388 [13]. The KE in [14] and in assay [16] was 2 in each case. The results for the ILS at 91 mg/kg (with P388 [2]; in assay [7]) were 17% and -8%, respectively. Besides, the ILS at 45.5 mg/kg in [3] is -8%; in the assay with P388 [15], 27%. The ILS at 22.75 mg/kg in [4] was -7%. Further, in the assay with P388 [5], the ILS at 11.4 mg/kg is 10%. In assay [6], the ILS at 182 mg/kg was found to be 2%. For the same molecule, the ILS at 22.8 mg/kg in the assay with P388 [11] was 10%.

With `CNC(=O)OCc1nc(SC(C)C)n(C)c1COC(=O)NC`, the ILS at 11.8 mg/kg in the assay with P388 [17] stood at 31%. Besides, the KE in [18] is -0.2; in [19] it was 1.3; in the assay on P388 [20], 1; in assay [21] it was 0.7; in the assay on P388 [25], 0.6; in the assay on P388 [29] it was -1.5. The figures for the KE (with P388 [31]; in assay [32]) were 0.9 and 0.6, respectively. Besides, the ILS at 188 mg/kg in assay [22] amounted to 45%. The ILS at 23.5 mg/kg with P388 [23] came out at 25%; in assay [30] it was 13%. Further, the ILS at 47 mg/kg came to 27% with P388 [24] and 24% in assay [28]. The values for the ILS at 94 mg/kg (in the assay with P388 [26]; in assay [27]) were 59% and 28%, respectively.
